Our source for the IC50 and Ki values is ChEMBL document CHEMBL1131440, “Synthesis and potent antifolate activity and cytotoxicity of B-ring deaza analogues of the nonpolyglutamatable dihydrofolate reductase inhibitor Nalpha-(4-amino-4-deoxypteroyl)-Ndelta-hemiphthaloyl- L-ornithine (PT523)” (J Med Chem, 1998).

One experiment has as its system A498. The experiment in a line: Compound was evaluated for in vitro activity against A498 kidney cell lines (Human tumor cells ). Type of experiment: functional, cell-based. The method, boiled down:
(§1)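 NCI Developmental Therapeutics Program human tumor cell panel; drug exposure in 96-well plates for the last 48 h of a 72-h incubation, then cells stained for total protein with sulforhodamine B per the standard NCI protocol. Data supplied by NCI.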

The subject of a further experiment is A549. The experiment can be described thus: Compound was evaluated for in vitro activity against A549/ATCC lung cancer cell lines (Human tumor cells ).
For a further experiment, the system named is BT-549. The experiment in a line: Compound was evaluated for in vitro activity against BT-549 breast cancer cell lines (Human tumor cells ). Type of experiment: functional, cell-based. The method, boiled down: as §1
Another experiment relates to CCRF-CEM. The experiment in a line: Compound was evaluated for in vitro activity against CCRF-CEM leukemia cell lines (Human tumor cells ). Type of experiment: functional, cell-based. The method, boiled down:
as §1

A further experiment has as its system COLO 205. The experiment in a line: Compound was evaluated for in vitro activity against COLO 205 Colon cell lines (Human tumor cells ). Type of experiment: functional, cell-based. The method, boiled down: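 Total protein then stained with sulforhodamine B following the standard NCI protocol. Data supplied by the NCI Developmental Therapeutics Program.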

The test system of the next experiment is DU-145. The experiment in a line: Compound was evaluated for in vitro activity against DU-145 prostate cell lines (Human tumor cells ). Type of experiment: functional, cell-based. The method, boiled down: as §1
In the next experiment the test system is HOP-92. The experiment in a line: Compound was evaluated for in vitro activity against HOP-92 lung cancer cell lines (Human tumor cells ). Type of experiment: functional, cell-based. The method, boiled down:
as §1

A further experiment deals with HCC 2998. The experiment in a line: Compound was evaluated for in vitro activity against HCC2998 Colon cell lines (Human tumor cells ). Type of experiment: functional, cell-based. The method, boiled down:
as §1

In a further experiment the test system is HL-60. The experiment can be described thus: Compound was evaluated for in vitro activity against HL-60(TB) leukemia cell lines (Human tumor cells ). Type of experiment: functional, cell-based. The method, boiled down:
as §1

Another experiment has as its system Hs-578T. The experiment in a line: Compound was evaluated for in vitro activity against Hs 578.T breast cancer cell lines (Human tumor cells ). Type of experiment: functional, cell-based. The method, boiled down: as §1
The next experiment relates to KM12. The experiment in a line: Compound was evaluated for in vitro activity against KM-12 Colon cell lines (Human tumor cells ). Type of experiment: functional, cell-based. The method, boiled down: as §1
A further experiment has as its system K562. The experiment can be described thus: Compound was evaluated for in vitro activity against K562 leukemia cell lines (Human tumor cells ). Type of experiment: functional, cell-based. The method, boiled down: as §1
A further experiment relates to IGROV-1. The experiment can be described thus: Compound was evaluated for in vitro activity against IGROV1 Ovary cell lines (Human tumor cells ). Type of experiment: functional, cell-based. The method, boiled down: as §1
A further experiment deals with M14. The experiment can be described thus: Compound was evaluated for in vitro activity against M14 Melanoma cell lines (Human tumor cells ). Type of experiment: functional, cell-based. The method, boiled down: as §1
The test system of a further experiment is MDA-MB-435. The experiment can be described thus: Compound was evaluated for in vitro activity against MDA-MB-435 breast cancer cell lines (Human tumor cells ). Type of experiment: functional, cell-based. The method, boiled down:
as §1

A further experiment concerns Malme-3M. The experiment in a line: Compound was evaluated for in vitro activity against MALME-3M Melanoma cell lines (Human tumor cells ). Type of experiment: functional, cell-based. The method, boiled down:
as §1

The next experiment has as its system NCI-H226. The experiment in a line: Compound was evaluated for in vitro activity against NCI-H226 lung cancer cell lines (Human tumor cells ). Type of experiment: functional, cell-based. The method, boiled down:
as §1

The next experiment deals with OVCAR-4. The experiment can be described thus: Compound was evaluated for in vitro activity against OVCAR-4 Ovary cell lines (Human tumor cells ). Type of experiment: functional, cell-based. The method, boiled down:
as §1

In another experiment the test system is OVCAR-5. The experiment can be described thus: Compound was evaluated for in vitro activity against OVCAR-5 Ovary cell lines (Human tumor cells ). Type of experiment: functional, cell-based. The method, boiled down: as §1
The test system of the next experiment is PC-3. The experiment can be described thus: Compound was evaluated for in vitro activity against PC-3 prostate cell lines (Human tumor cells ). Type of experiment: functional, cell-based. The method, boiled down: as §1
In another experiment the test system is RXF 393. The experiment can be described thus: Compound was evaluated for in vitro activity against RXF-393 kidney cell lines (Human tumor cells ). Type of experiment: functional, cell-based. The method, boiled down:
as §1

For a further experiment, the system named is RPMI-8226. The experiment can be described thus: Compound was evaluated for in vitro activity against RPMI-8226 leukemia cell lines (Human tumor cells ). Type of experiment: functional, cell-based. The method, boiled down: as §1
The test system of the next experiment is SF-295. The experiment can be described thus: Compound was evaluated for in vitro activity against SF-295 CNS cell lines (Human tumor cells ). Type of experiment: functional, cell-based. The method, boiled down:
as §1

A further experiment concerns SNB-. The experiment can be described thus: Compound was evaluated for in vitro activity against […] CNS cell lines (Human tumor cells ). Type of experiment: functional, cell-based. The method, boiled down: as §1
A further experiment deals with SR. The experiment in a line: Compound was evaluated for in vitro activity against SR leukemia cell lines (Human tumor cells ). Type of experiment: functional, cell-based. The method, boiled down: as §1
The test system of the next experiment is SK-MEL-28. The experiment can be described thus: Compound was evaluated for in vitro activity against SK-MEL28 Melanoma cell lines (Human tumor cells ). Type of experiment: functional, cell-based. The method, boiled down: as §1
The next experiment deals with SK-MEL-2. The experiment in a line: Compound was evaluated for in vitro activity against SK-MEL-2 Melanoma cell lines (Human tumor cells ). Type of experiment: functional, cell-based. The method, boiled down: as §1
Experiment [1] is described as follows: Compound was tested for in vitro antitumor activity, using SCC25 human head and neck squamous carcinoma cells. Type of experiment: functional. The following applies: SCC-25. The method, boiled down: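 Clonogenic assay: SCC25 cells exposed to graded drug concentrations for 72 h at 37 °C, 5% CO2, in DMEM with 10% FBS and hydrocortisone ([…]). Then replated as single cells at drug-dependent densities and grown in drug-free medium 10-14 days. Colonies stained with crystal violet; only colonies of ≥50 cells scored. IC50 is mean ± SD of ≥3 assays on different days.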

For a further experiment, the system named is TK-10. The experiment in a line: Compound was evaluated for in vitro activity against TK-10 kidney cell lines (Human tumor cells ). Type of experiment: functional, cell-based. The method, boiled down:
as §1

Another experiment deals with T47D. The experiment can be described thus: Compound was evaluated for in vitro activity against T-47D breast cancer cell lines (Human tumor cells ). Type of experiment: functional, cell-based. The method, boiled down:
as §1

The subject of another experiment is UACC-257. The experiment can be described thus: Compound was evaluated for in vitro activity against UACC-257 Melanoma cell lines (Human tumor cells ). Type of experiment: functional, cell-based. The method, boiled down: as §1
A further experiment deals with U-251. The experiment can be described thus: Compound was evaluated for in vitro activity against U251 CNS cell lines (Human tumor cells ). Type of experiment: functional, cell-based. The method, boiled down: as §1
The test system of another experiment is NCI-H522. The experiment in a line: Compound was evaluated for in vitro activity against NCI-H522 lung cancer cell lines (Human tumor cells ). Type of experiment: functional, cell-based. The method, boiled down: as §1
The test system of another experiment is MOLT-4. The experiment in a line: Compound was evaluated for in vitro activity against MOLT-4 leukemia cell lines (Human tumor cells ). Type of experiment: functional, cell-based. The method, boiled down:
as §1

For the next experiment, the system named is EKVX. The experiment can be described thus: Compound was evaluated for in vitro activity against EKVX lung cancer cell lines (Human tumor cells ). Type of experiment: functional, cell-based. The method, boiled down: as §1
Another experiment deals with T1, Dihydrofolate reductase (Homo sapiens, UniProt P00374).
T1 sequence (P00374 whole entry): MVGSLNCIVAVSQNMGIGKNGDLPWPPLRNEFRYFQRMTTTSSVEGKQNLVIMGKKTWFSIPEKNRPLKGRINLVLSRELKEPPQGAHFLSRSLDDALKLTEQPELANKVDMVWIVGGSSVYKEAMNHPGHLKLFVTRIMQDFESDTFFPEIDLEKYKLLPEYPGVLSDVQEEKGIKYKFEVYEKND
The experiment in a line: Compound was evaluated for the inhibition of Dihydrofolate reductase at concentration ranged from 0.15-0.50 uM.

In the case of `CN(Cc1cnc2nc(N)nc(N)c2n1)c1ccc(C(=O)N[C@@H](CCC(=O)O)C(=O)O)cc1` [METHOTREXATE], the IC50 in the experiment on A498 is above 1000 nM; with A549 it was 33 nM; in the experiment with BT-549, above 1000 nM; with CCRF-CEM, 29 nM; with COLO 205, 870 nM; in the experiment with DU-145, 45 nM. Moreover, the concentration for half-maximal inhibition (IC50) was above 1000 nM in the experiment on HOP-92; 110 nM with HCC 2998; 39 nM with HL-60; above 1000 nM in the experiment with Hs-578T; 33 nM with KM12; 26 nM in the experiment on K562. The IC50 is 65 nM in the experiment with IGROV-1; 32 nM in the experiment on M14; above 1000 nM in the experiment on MDA-MB-435; above 1000 nM in the experiment with Malme-3M; above 1000 nM in the experiment with NCI-H226; above 1000 nM in the experiment on OVCAR-4. The IC50 is 980 nM in the experiment on OVCAR-5; 27 nM in the experiment with PC-3; above 1000 nM in the experiment with RXF 393; 33 nM in the experiment with RPMI-8226; 36 nM in the experiment with SF-295; above 1000 nM in the experiment on SNB-. Further, the IC50 is 33 nM in the experiment with SR; above 1000 nM with SK-MEL-28; above 1000 nM in the experiment on SK-MEL-2; 15 nM in experiment [1]; above 1000 nM in the experiment on TK-10; above 1000 nM with T47D. For the same molecule, the IC50 with UACC-257 is 790 nM; with U-251, 63 nM; with NCI-H522 it was 450 nM; with MOLT-4 it was 28 nM; in the experiment on EKVX it was above 1000 nM.
As to `Nc1nc(N)c2nc(CNc3ccc(C(=O)NC(CCCNC(=O)c4ccccc4C(=O)O)C(=O)O)cc3)ccc2n1` (stereo unspecified), on Dihydrofolate reductase, affinity was put at a Ki of 0.00019 nM. In [1], this molecule came in with an IC50 of 1.2 nM.
In turn, `Nc1nc(N)c2c(Cl)c(CNc3ccc(C(=O)NC(CCCNC(=O)c4ccccc4C(=O)O)C(=O)O)cc3)ccc2n1` (stereo unspecified) returned a Ki at Dihydrofolate reductase of 0.00011 nM. Besides, in experiment [1], the IC50 came out at 0.33 nM.
As to `Cc1c(CNc2ccc(C(=O)NC(CCCNC(=O)c3ccccc3C(=O)O)C(=O)O)cc2)ccc2nc(N)nc(N)c12` (stereo unspecified), the Ki on Dihydrofolate reductase was determined as 0.0001 nM. In [1], this molecule had an IC50 of 0.44 nM.
